# Laboratory results from ChEMBL document CHEMBL2331394, “Neuroprotective effects of mercaptoethylleonurine and mercaptoethylguanidine analogs on hydrogen peroxide-induced apoptosis in human neuronal SH-SY5Y cells” (Bioorg Med Chem Lett, 2013).
# Activity calls are given as the source filed them. The rule behind the calls is not given here.
# Key:
# [1] = Cytotoxicity against human SH-SY5Y cells at 5 to 100 uM by MTT assay; format: cell-based
# [2] = Neuroprotective activity in human SH-SY5Y cells assessed as reduction of H2O2-induced apoptosis at 5 mM after 24 hrs by MTT assay relative to N-acetyl-cysteine; format: functional, cell-based; design: scale not given: the % may be the effect or the level left
# [3] = Neuroprotective activity in human SH-SY5Y cells assessed as reduction of H2O2-induced apoptosis at 25 uM after 24 hrs by MTT assay relative to control; format: functional, cell-based; design: scale not given: the % may be the effect or the level left
# [4] = Neuroprotective activity in human SH-SY5Y cells assessed as reduction of H2O2-induced apoptosis at 5 uM after 24 hrs by MTT assay relative to control; format: functional, cell-based; design: scale not given: the % may be the effect or the level left
# [5] = Neuroprotective activity in human SH-SY5Y cells assessed as reduction of H2O2-induced apoptosis at 50 uM after 24 hrs by MTT assay relative to control; format: functional, cell-based; design: scale not given: the % may be the effect or the level left
# [6] = Neuroprotective activity in H2O2-stimulated human SH-SY5Y cells assessed as upregulation of Bax expression incubated for 4 hrs prior to H2O2 challenge measured after 12 hrs by Western blotting analysis; format: functional, cell-based; settings: in the assay text read “downregulation of Bax expression” for “upregulation of Bax expression”
# In short: (§1)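 SH-SY5Y cells pretreated 4 h with test agent (5, 25, 50 µM) or NAC (5 mM), then exposed to 100 µM H2O2 for 12 h. Bcl-2 and Bax quantified by Western blot densitometry against GAPDH. Mean ± SEM of at least three independent experiments, each in duplicate.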
# SH-SY5Y [7] = test: Inhibition of H2O2-induced ERK phosphorylation in human SH-SY5Y cells at 50 uM incubated for 4 hrs prior to H2O2 induction measured after 12 hrs by Western blotting analysis; format: cell-based
# In short: (§2)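 SH-SY5Y cells pretreated 4 h with 50 µM test agent, then stimulated with 100 µM H2O2 for the indicated periods before harvest. Phosphorylated Akt, JNK, ERK and p38 detected by Western blot, normalised to the corresponding total protein as loading control.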
# [8] = target: MAP kinase p38 (Homo sapiens) (UniProt O15264+Q15759+Q16539+P53778); test: Inhibition of H2O2-induced p38 phosphorylation in human SH-SY5Y cells at 50 uM incubated for 4 hrs prior to H2O2 induction measured after 12 hrs by Western blotting analysis; format: cell-based; in short: as §2
# [9] = target: c-Jun N-terminal kinase, JNK (Homo sapiens) (UniProt P45983+P53779+P45984); test: Inhibition of H2O2-induced JNK phosphorylation in human SH-SY5Y cells at 50 uM incubated for 4 hrs prior to H2O2 induction measured after 12 hrs by Western blotting analysis; format: cell-based; in short: as §2
# SH-SY5Y [10] = test: Inhibition of H2O2-induced AKT phosphorylation in human SH-SY5Y cells at 50 uM incubated for 4 hrs prior to H2O2 induction measured after 12 hrs by Western blotting analysis; format: cell-based; in short: as §2
# [11] = Neuroprotective activity in H2O2-stimulated human SH-SY5Y cells assessed as downregulation of Bcl2 expression incubated for 4 hrs prior to H2O2 challenge measured after 12 hrs by Western blotting analysis; format: functional, cell-based; settings: in the assay text read “upregulation of Bcl2 expression” for “downregulation of Bcl2 expression”; in short: as §1
# [12] = Neuroprotective activity in H2O2-stimulated human SH-SY5Y cells assessed as downregulation of Bcl2 expression at 5 mM incubated for 4 hrs prior to H2O2 challenge measured after 12 hrs by Western blotting analysis; format: functional, cell-based; settings: in the assay text read “upregulation of Bcl2 expression” for “downregulation of Bcl2 expression”; in short: as §1
# [13] = Neuroprotective activity in H2O2-stimulated human SH-SY5Y cells assessed as upregulation of Bax expression at 5 mM incubated for 4 hrs prior to H2O2 challenge measured after 12 hrs by Western blotting analysis; format: functional, cell-based; settings: in the assay text read “downregulation of Bax expression” for “upregulation of Bax expression”; in short: as §1
Structure (SMILES),Activity [1],Activity [2] [%],Activity [3] [%],Activity [4] [%],Activity [5] [%],Activity [6],inhibition (SH-SY5Y [7]),inhibition [8],inhibition [9],inhibition (SH-SY5Y [10]),Activity [11],Activity [12],Activity [13]
N=C(NCCS)NC1CCC(O)CC1 (configuration not stated),Non-toxic,82.4,38.6,31.6,30.4,,,,,,,,
COc1cc(C(=O)OCCCCNC(=N)NCCS)cc(OC)c1OC,Non-toxic,82.4,49.4,32.5,49.1,,,,,,,,
CC(O)CNC(=N)NCCS (configuration not stated),Non-toxic,88.8,67.3,77.1,65.5,,,,,,,,
COc1cc(C(=O)OCCCCCNC(=N)NCCS)cc(OC)c1O,Non-toxic,76.4,59.9,53.9,65.9,,,,,,,,
COc1ccc(C(=O)OCCCCNC(=N)NCCS)cc1,Non-toxic,82.4,37.5,42.4,48.6,,,,,,,,
COc1cc(C(=O)OCCCNC(=N)NCCS)cc(OC)c1O,Non-toxic,76.4,83.3,78.8,93.3,,,,,,,,
CCC(O)CNC(=N)NCCS (configuration not stated),Non-toxic,88.8,77.1,75.8,71.1,,,,,,,,
COc1cc(C(=O)OCCCCNC(=N)N)cc(OC)c1O,,82.4,38.5,76.7,46,,,,,,,,
CC(CO)NC(=N)NCCS (configuration not stated),Non-toxic,88.8,67.2,59.9,80,,,,,,,,
COc1cc(OC)cc(C(=O)OCCCCNC(=N)NCCS)c1,Non-toxic,88.8,63.5,62.1,66.1,,,,,,,,
N=C(NCCS)NCCCO,Non-toxic,76.4,81,67.2,82.1,,,,,,,,
N=C(NCCN)NCCS,Non-toxic,76.4,75.4,66.3,79.2,,,,,,,,
COc1cc(C(=O)OCCCCNC(=N)NCCS)cc(OC)c1O,Non-toxic,88.8,66.4,60.7,60.4,,,,,,,,
COc1cc(C(=O)OC2CCC(NC(=N)NCCS)CC2)cc(OC)c1O (configuration not stated),Non-toxic,88.8,67.2,76.4,65.9,,,,,,,,
N=C(NCCS)NCCCCCO,Non-toxic,76.4,80.6,60,82.8,,,,,,,,
N=C(NCCS)NCCCN,Non-toxic,82.4,84.3,77.3,96.5,Dose-dependent effect,inactive,inactive,Active,Active,Dose-dependent effect,,
N=C(NCCO)NCCS,Non-toxic,76.4,59.6,56.4,65.1,,,,,,,,
N=C(NCCS)NCCCCCCO,Non-toxic,82.4,55.5,72.4,52.9,,,,,,,,
N=C(NCCS)NCCCCO,Non-toxic,82.4,63.5,68,70.2,,,,,,,,
CC(=O)N[C@@H](CS)C(=O)O,,,,,,,,,,,,Active,Active
COc1cc(C(=O)OCCCCCCNC(=N)NCCS)cc(OC)c1O,Non-toxic,88.8,80.6,78.5,73.8,,,,,,,,
